Measured values: ChEMBL document CHEMBL5724801, “EUbOPEN Chemogenomics Library - Multiplex” (2024)
“And” between values parts separate entries of the source, which are not always exact repeats. Identical values can stand only once.

System: HEK-293T
Experiment: Multiplex assay against HEK293T
Format: toxicity, cell-based
Conditions: human
In short: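 Values for tubulin, mitochondrial-mass and membrane-permeability phenotypes are per cents of cells with healthy nuclei. These cells were identified by CellPathfinder machine-learning gating of live cells that had been stained at seeding with Hoechst33342, BioTracker Green Microtubule Cytoskeleton Dye, MitoTracker Red and Annexin V Alexa Fluor 680 and imaged on a CQ1 microscope at 37°C and 5% CO2 after compound addition. The gating first set Hoechst high-intensity objects apart from normal cells, then split normal cells into healthy, pyknosed or fragmented nuclei, and pyknosed cells into mitotic or apoptotic.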

[1] = 12 h, 1 µM, compound concentration 1 uM
[2] = 12 h, 10 µM, compound concentration 10 uM
[3] = 24 h, 1 µM, compound concentration 1 uM
[4] = 24 h, 10 µM, compound concentration 10 uM
[5] = 48 h, 1 µM, compound concentration 1 uM
[6] = 48 h, 10 µM, compound concentration 10 uM

## COc1ccc(-n2c(C)c([N+](=O)[O-])c3ccc(O)cc32)cc1
[1]
  Population Apoptotic (%): 6.21% and 10.43%
  Population Fragmented Nuclei (%): 1.16% and 7.69%
  Population Hoechst High Intensity Objects (%): 0%
  Population Membrane Permeable-Phenotype (%): 1.02% and 0%
  Population Mitochondria Different-Phenotype (%): 36.04% and 17.65%
  Population Mitotic Cells (%): 93.79% and 89.57%
  Population Normal (%): 100%
  Population Pyknosed Nuclei (%): 41.91% and 80.42%
  Total Cell Count: 346 and 143
[2]
  Population Apoptotic (%): 9.49% and 17.86%
  Population Fragmented Nuclei (%): 2.91% and 1.47%
  Population Hoechst High Intensity Objects (%): 0.24% and 0.73%
  Population Membrane Permeable-Phenotype (%): 0.41% and 0%
  Population Mitochondria Different-Phenotype (%): 38.27% and 18.18%
  Population Mitotic Cells (%): 90.51% and 82.14%
  Population Normal (%): 99.76% and 99.27%
  Population Pyknosed Nuclei (%): 38.26% and 82.35%
[3]
  Population Apoptotic (%): 11.43% and 19%
  Population Fragmented Nuclei (%): 1.47% and 4.73%
  Population Healthy Nuclei (%): 72.84% and 27.7%
  Population Hoechst High Intensity Objects (%): 0%
  Population Membrane Permeable-Phenotype (%): 0.76% and 2.44%
  Population Mitochondria Different-Phenotype (%): 19.9% and 19.51%
  Population Mitotic Cells (%): 88.57% and 81%
  Population Normal (%): 100%
  Population Pyknosed Nuclei (%): 25.69% and 67.57%
[4]
  Population Apoptotic (%): 20% and 19.35%
  Population Fragmented Nuclei (%): 2.53% and 2.65%
  Population Healthy Nuclei (%): 71.03% and 35.76%
  Population Hoechst High Intensity Objects (%): 0% and 0.66%
  Population Membrane Permeable-Phenotype (%): 0.97% and 1.85%
  Population Mitochondria Different-Phenotype (%): 27.18% and 12.96%
  Population Mitotic Cells (%): 80% and 80.65%
  Population Normal (%): 100% and 99.34%
  Population Pyknosed Nuclei (%): 26.44% and 61.59%
  Population Tubulin-Different-Phenotype (%): 27.51% and 11.11%
  Total Cell Count: 435 and 152
[5]
  Population Apoptotic (%): 9.35% and 22.41%
  Population Fragmented Nuclei (%): 2.61% and 2.72%
  Population Healthy Nuclei (%): 87.04% and 65.76%
  Population Hoechst High Intensity Objects (%): 0.1% and 0%
  Population Membrane Permeable-Phenotype (%): 3.78% and 1.65%
  Population Mitochondria Different-Phenotype (%): 21% and 23.97%
  Population Mitotic Cells (%): 90.65% and 77.59%
  Population Normal (%): 99.9% and 100%
[6]
  Population Apoptotic (%): 17.07% and 21.57%
  Population Fragmented Nuclei (%): 3.71% and 2.48%
  Population Healthy Nuclei (%): 84.59% and 65.84%
  Population Hoechst High Intensity Objects (%): 0.14% and 0%
  Population Membrane Permeable-Phenotype (%): 5.23% and 1.89%
  Population Mitochondria Different-Phenotype (%): 33.9% and 25.47%
  Population Mitotic Cells (%): 82.93% and 78.43%
  Population Normal (%): 99.86% and 100%
  Population Pyknosed Nuclei (%): 11.7% and 31.68%
